TRPC4 agonist = activators of mouse TRPC4 channel; B-score at 10 µM; hit rate 0.49% among 310,000; AID 2237; Q9QUQ5; HEK293 TRPC4beta/mu-opioid, Fluo4 calcium fluorescence; stronger effect = higher value;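 active means B-score above 5 SD of library B-scores, and initial fluorescence ratio not above library mean plus 5 SD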;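 further: positive B-score marks a calcium rise read as TRPC4 activation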
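Test system: HEK293 cells stably co-expressing mouse TRPC4beta and mu-opioid receptor | Schedule: Fluo4 dye loading 45 min at room temperature, 110 s recording | Measured by: Kinetic Fluo4 calcium fluorescence, 5 s baseline at 1 Hz | Evaluation: B score of integrated ratio | Controls: Buffer (low) and maximal DAMGO (high)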
TRPC4 PAM = allosteric potentiators of mouse TRPC4 channel. AID 2227. Q9QUQ5. hit rate 0.42% among 310,000. B-score at 10 µM. HEK293 TRPC4beta/mu-opioid, DAMGO EC20, Fluo-4 Ca2+ flux; stronger effect = higher value;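 active means B-score of calcium response area above 5 SD of library B-scores, with initial fluorescence ratio within 5 SD of library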;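 further: B-score of integrated fluorescence ratio over time as area under calcium response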
TRPC6 activator = activates the mouse TRPC6 cation channel; Q61143; HEK293-TRPC6 membrane potential dye fluorescence; stronger effect = higher value; B-score at 10 µM; hit rate 0.13% among 310,000;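 active means B-score of the integrated fluorescence ratio above library mean plus 3 SD, and starting fluorescence ratio within library mean plus 5 SD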;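 further: higher score means more depolarization so channel activation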
TRPC4 block = TRPC4 (mouse) channel inhibition; Q9QUQ5; HEK293 TRPC4beta/mu-opioid, DAMGO-evoked Fluo4 calcium flux; stronger effect = lower value; B-score at 10 µM; hit rate 0.39% among 300,000; AID 2247;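 active means B-score over 3 SD under the library average, no early fluorescence shift, positive overall ratio signal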
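Assay system: Stable TRPC4beta/mu-opioid receptor HEK293 cells | Reagent: DAMGO in two steps, submaximal then maximal | Compound dosing: Single concentration per test compound | Signal: Fluo4 Ca2+ flux fluorescence | Evaluation: Per-well B score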
TRPC6 inhibitor = mouse TRPC6 channel inhibition; HEK293-TRPC6, membrane potential dye, ACh-evoked depolarization; stronger effect = lower value; Q61143; B-score at 10 µM; hit rate 1.1% among 310,000;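 active means B-score under library mean minus 3 SD, initial fluorescence not abnormally high, positive integrated signal ratio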;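 further: B-score derived from integrated fluorescence ratio over the kinetic read; more negative B-score means stronger inhibition of depolarization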
* marks the source's active call; other numbers are inactive results; i = inactive. An excerpt weighted towards active compounds, which were near 2.3% of everything screened.

SMILES	TRPC4 agonist	TRPC4 PAM	TRPC6 activator	TRPC4 block	TRPC6 inhibitor
O=C(NC(=S)NNC(=O)c1ccco1)c1ccc(Br)cc1	121*	i	i	-8*	i
CC(C(=O)NCc1ccccc1)N1CCN(c2ccc(F)cc2)CC1 (stereo unspecified)	i	i	i	i	i
Cc1ccc(-n2c(SCC(=O)Nc3cccc(S(=O)(=O)NC4=NCCCCC4)c3)nc3ccccc3c2=O)cc1	72*	i	i	i	i
Cc1ccc(CNC(=O)Cn2cc(C(F)(F)F)ccc2=O)cc1	i	i	i	i	i
Cc1ccc(S(=O)(=O)Nc2ccc3c(c2)nc(CN2CCCC2)n3C)cc1	44*	i	i	i	i
Cc1cnc(C(=O)NC2CC(C)(C)Cc3c2cnn3-c2cccc(F)c2)cn1 (stereo unspecified)	i	i	i	i	i
Cc1cccc(C(=O)NC(=S)NNC(=O)c2cccs2)c1	236*	i	i	i	i
COCCNC(=O)/C(C#N)=C/c1c(N2CCN(C)CC2)nc2ccccn2c1=O	i	i	i	i	i
Cc1ccc(/C([O-])=C(/C(=S)Nc2ccc(SC(F)F)cc2)[n+]2ccccc2)cc1[N+](=O)[O-]	i	i	i	i	i
CC(C)(C)[C@]1(O)CCN2C[C@H]3c4ccccc4CCc4cccc(c43)[C@@H]2C1	61*	i	i	i	i
COCCn1c(SCC(=O)N2CCc3ccccc3C2)nc2ccccc2c1=O	i	i	i	-5*	i
CCN(CC)CCNC(=O)C1CCN(S(=O)(=O)c2c(C)noc2/C=C/c2ccccc2F)CC1	i	i	i	i	i
O=C(c1cccs1)N1CCn2c1nc1ccccc12	i	i	i	i	i
CCOc1cc(CN2CCN(c3ncccn3)CC2)ccc1OC	i	i	i	i	i
CCCCn1c(N)c(N(CCC(C)C)C(=O)CC2CCCC2)c(=O)[nH]c1=O	i	i	i	i	i
O=C(O)/C(=C\c1cccc(OCc2ccccc2)c1)c1ccc(F)cc1	i	i	i	i	i
Cc1cccc(N2CCN(CC(=O)Nc3nccs3)CC2)c1C	i	i	12.8*	i	-5.58*
COc1ccc(OC)c(S(=O)(=O)NC(C)(C)C)c1	i	i	i	i	i
O=C(N/N=C\C=C\c1ccc2c(c1)OCO2)C1COc2cc3ccccc3cc2O1 (stereo unspecified)	i	12*	i	i	i
N=c1n(Cc2ccccc2)c2ccccc2n1CC(O)COc1ccc(Cl)cc1Cl (stereo unspecified)	i	12*	i	i	i
Fc1ccc(-n2[nH]nnc2=S)cc1N1CCCC1	i	i	i	i	i
COc1cc(OC)cc(C(=O)Nc2ccc(Nc3ccccc3)cc2)c1	i	i	i	i	-5.05*
COc1cc(OC)cc(C2=NCCN2)c1	i	i	i	i	i
CCCc1noc2c1/C(=N\O)CC(CC(C)SCC)C2 (stereo unspecified)	i	i	i	-6*	i
Cc1ccc(CN2CCN(Cc3cccc4nccnc34)CC2CCO)cc1 (stereo unspecified)	i	i	i	i	i
SMILES	TRPC4 agonist	TRPC4 PAM	TRPC6 activator	TRPC4 block	TRPC6 inhibitor
COc1ccc(NC(=S)N(CCCN2CCN(C)CC2)Cc2cccs2)cc1	i	i	i	i	i
Cc1nn(CC(=O)O)c(C)c1C	i	i	i	i	i
CO/N=C/c1ccc(N2CCN(C(=O)c3ccc(Cl)cc3Cl)CC2)c([N+](=O)[O-])c1	i	12*	i	i	i
C/C=C/Cn1c(SCCCc2ccccc2)nc2c1c(=O)[nH]c(=O)n2C	i	86*	i	i	i
COC(=O)c1[nH]c2ccc(C)cc2c1NC(=O)CCN1CCN(C2CCCCC2)CC1	i	i	i	i	i
CC(C)(C)OC(=O)NC(Cc1ccccc1)C(=O)O (stereo unspecified)	i	i	i	i	i
O=C(NCc1ccon1)C1CCC(=O)N(CCc2cccc(F)c2)C1 (stereo unspecified)	i	i	i	i	i
COc1ccccc1N1CCN(C2CCCN(Cc3ccc(Cl)cc3)C2)CC1 (stereo unspecified)	i	i	i	i	i
Cc1ccc(O)c(Nc2nc(-c3ccccc3)nc3ccccc23)c1	i	i	i	i	i
Cc1cccc(Cn2c(SCCN3CCCCC3)nc3c2c(=O)[nH]c(=O)n3C)c1	i	i	i	i	-5.65*
CCC(C)(C(=O)NC1CCCC1)N(Cc1cccs1)C(=O)c1ccccn1 (stereo unspecified)	i	i	i	i	i
CCc1cc(OCCN2C(=O)NC(C)(C)C2=O)ccc1Cl	i	14*	i	i	i
CC1CCCCN1CC(=O)c1c(N)n(Cc2ccccc2)c(=O)n(C)c1=O (stereo unspecified)	i	i	i	i	i
C=CCNC(=O)c1cc2c(=O)n3cc(C)ccc3nc2nc1NCC1CCCO1 (stereo unspecified)	i	i	i	i	-5.9*
N#CC1=C(N)C(C#N)(C#N)C(c2ccc[nH]2)C2CCCC=C12 (stereo unspecified)	i	i	i	i	i
COc1ccc(S(=O)(=O)N(CC(=O)NCc2ccncc2)c2ccc(C)cc2)cc1Br	i	i	i	i	i
CC(C)(C)S(=O)(=O)c1c(C(=O)O)cccc1C(=O)O	i	i	i	i	i
Cc1cc(S(=O)(=O)N2CCC(N3CCCCC3)CC2)ccc1-n1cnnn1	i	33*	i	i	i
Cc1ccc(S(=O)(=O)CCC(=O)NCc2ccccc2F)cc1	i	i	i	i	i
CC(C)c1ccc(C(C)NCCS(=O)(=O)c2ccc(Br)cc2)cc1 (stereo unspecified)	i	19*	i	i	i
CC(Oc1ccc(Cl)cc1)C(=O)NNC(=S)NC(=O)c1ccco1 (stereo unspecified)	183*	i	i	i	i
O=C1OCCN/C1=C\C(=O)c1ccccc1	i	14*	i	i	i
CCOC(=O)c1oc2ccccc2c1CN1CCCCC1	i	i	i	-6*	i
O=C(Nc1ccc2c(c1)OCO2)C1CCCN1C(=O)Nc1ccccc1 (stereo unspecified)	i	i	i	i	i
CCCCN(CC)CCNC(=O)c1cc2c(=O)[nH]c3ccccc3c2s1	48*	i	i	i	i
Cc1oc(-c2ccc(Cl)cc2)nc1CS(=O)CC(=O)NCCCN(C)C1CCCCC1 (stereo unspecified)	i	16*	i	i	i
CCOC(=O)N1CCN(S(=O)(=O)N(C)C)CC1	i	i	i	i	i
COc1c2ccoc2nc2c(OC)c(O)ccc12	i	i	i	i	i
CCCCCCOc1ccc(N2C(=O)CC(N3CCN(CCN=CC4=C(O)CC(C)(C)CC4=O)CC3)C2=O)cc1 (stereo unspecified)	i	i	i	i	i
